Experimental findings from ChEMBL document CHEMBL4138208, “Targeting tubulin polymerization by novel 7-aryl-pyrroloquinolinones: Synthesis, biological activity and SARs” (Eur J Med Chem, 2018) are described below.

By GI50 is commonly meant the concentration at which growth is held to half of that of the control. In general, inhibition refers to the drop in the measured response relative to a control, in per cent. Broadly, the IC50 is the midpoint of a concentration-inhibition curve.

The subject of one assay is A549. Description: Growth inhibition of human A549 cells after 72 hrs by MTT assay. Particulars: A549, 72 h. Type of assay: functional. Background: Tetrazolium assays rely on reduction of a dye to a coloured formazan, in cell work by metabolically active cells.
Another assay relates to MDA-MB-231. Description: Growth inhibition of human MDA-MB-231 cells after 72 hrs by MTT assay. In kind it is functional. Particulars: MDA-MB-231, 72 h.
For another assay, the system named is Jurkat. Description: Growth inhibition of human Jurkat cells after 72 hrs by MTT assay. Type of assay: functional.
Assay [1] has as its system HeLa. Description: Growth inhibition of human HeLa cells after 72 hrs by MTT assay. Type of assay: functional.
Another assay concerns Kasumi 1. Description: Growth inhibition of human Kasumi-1 cells after 72 hrs by MTT assay. In kind it is functional. Conditions: Kasumi 1, 72 h.
For the next assay, the system named is HT-29. Description: Growth inhibition of human HT-29 cells after 72 hrs by MTT assay. Conditions: HT-29, 72 h. Type of assay: functional.
A further assay concerns RS4-11. Description: Growth inhibition of human RS4:11 cells after 72 hrs by MTT assay. Conditions: RS4-11, 72 h. In kind it is functional.
Assay [2] has as its system HeLa. Description: Induction of apoptosis in human HeLa cells at 0.1 uM after 24 to 48 hrs by propidium iodide/annexin V/FITC staining-based flow cytometric analysis. In kind it is functional, cell-based. The gist of the method:
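A549 or HeLa cells treated for 24 or 48 h. Cells harvested, double-stained with annexin-V-FITC and propidium iodide, and analysed by flow cytometry for phosphatidylserine exposure. Mean ± SEM of three independent experiments.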

The species entered for another assay is Bos taurus. Description: Inhibition of [3H]colchicine binding to bovine brain tubulin at 1 to 5 uM by DEAE-cellulose filter method relative to control.
The test system of assay [3] is CCRF-CEM. Description: Cytotoxicity against human CEM cells after 72 hrs by MTT assay. Type of assay: functional, cell-based. The method, boiled down:
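Cells seeded at 8 × 10^3 per well and preincubated 18 h at 37 °C, 5% CO2. Leukemia lines were in RPMI-1640 and adherent lines in DMEM, each with 10% FBS plus penicillin/streptomycin. Medium replaced with compound at varying concentrations, in triplicate, for 72 h.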

The test system of assay [4] is HeLa. Description: Induction of apoptosis in human HeLa cells assessed as decrease in Bcl-2 levels at 0.1 to 1 uM after 24 hrs by Western blot analysis. Type of assay: functional, cell-based. The method, boiled down:
(§1)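 HeLa cells treated for the stated times (24 or 48 h), washed in cold PBS and lysed on ice for 30 min. Lysate cleared at 15000 × g, 4 °C. 10 µg protein run on SDS-PAGE and blotted to PVDF, blocked in 5% BSA. Primary antibodies 2 h at room temperature, then peroxidase secondary 60 min, ECL detection. Membranes stripped and reprobed for γ-tubulin as loading control.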
For orientation: A western blot detects proteins with antibodies after separation by electrophoresis.

Assay [5] concerns the target Cyclin-dependent kinase 1 (Homo sapiens) (UniProt P06493). Description: Inhibition of cdc2 phosphorylation at Y15 in human HeLa cells at 0.1 to 1 uM after 24 to 48 hrs by Western blot analysis. In kind it is cell-based. The method, boiled down:
as §1

Assay [6] has as its system HeLa. Description: Cell cycle arrest in human HeLa cells assessed as accumulation at G1 phase after 24 hrs by propidium iodide staining-based flow cytometric analysis. Type of assay: functional. The method, boiled down: (§2)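 HeLa cells (5 × 10^5) exposed to graded compound concentrations for 24 h, fixed in ice-cold 70% ethanol, then lysed in buffer with RNase A and 0.1% Triton X-100. DNA stained with propidium iodide and phase distribution read by flow cytometry. Mean of two independent experiments ± SEM.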
(In general: A flow cytometer gives signals particle by particle.)

In assay [7] the test system is HeLa. Description: Cell cycle arrest in human HeLa cells assessed as accumulation at S phase after 24 hrs by propidium iodide staining-based flow cytometric analysis. In kind it is functional. The method, boiled down:
as §2

The target in assay [8] is T1, M-phase inducer phosphatase 3 (Homo sapiens) (UniProt P30307).
T1 sequence (whole entry): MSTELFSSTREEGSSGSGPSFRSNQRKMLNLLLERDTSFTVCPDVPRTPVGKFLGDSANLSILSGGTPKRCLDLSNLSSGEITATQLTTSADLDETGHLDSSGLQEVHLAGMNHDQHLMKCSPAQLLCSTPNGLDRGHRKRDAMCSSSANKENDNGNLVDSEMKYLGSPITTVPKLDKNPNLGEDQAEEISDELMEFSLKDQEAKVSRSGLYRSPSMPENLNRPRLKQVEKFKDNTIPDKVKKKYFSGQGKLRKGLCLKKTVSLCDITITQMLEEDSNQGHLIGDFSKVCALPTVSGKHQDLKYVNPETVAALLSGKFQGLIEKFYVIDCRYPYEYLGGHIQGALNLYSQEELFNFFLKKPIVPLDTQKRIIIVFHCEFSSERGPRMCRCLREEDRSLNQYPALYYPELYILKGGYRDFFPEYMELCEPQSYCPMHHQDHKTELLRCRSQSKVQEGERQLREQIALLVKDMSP
Description: Inhibition of cdc25c phosphorylation in human HeLa cells at 0.1 to 1 uM after 24 to 48 hrs by Western blot analysis. In kind it is cell-based. The gist of the method: as §1

In assay [9] the test system is HeLa. Description: Induction of apoptosis in human HeLa cells assessed as decrease in Mcl-1 levels at 0.1 to 1 uM after 24 hrs by Western blot analysis. In kind it is functional, cell-based. The method, boiled down:
as §1

For assay [10], the system named is HeLa. Description: Cell cycle arrest in human HeLa cells assessed as decrease in phosphatase cdc25c expression at 0.1 to 1 uM after 24 to 48 hrs by Western blot analysis. In kind it is functional, cell-based. The gist of the method: as §1
In assay [11] the test system is HeLa. Description: Induction of mitochondrial membrane depolarization in human HeLa cells at 0.1 to 1 uM by JC-1 staining based flow cytometric analysis. In kind it is functional, cell-based. Conditions: TDE = time-dependent effect. The gist of the method: (§3)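 HeLa cells exposed for 6, 12, 24 or 48 h. Stained either with JC-1 to read mitochondrial membrane potential or with H2-DCFDA to read ROS, then analysed by flow cytometry. Mean ± SEM of three independent experiments.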

Assay [12] concerns CCRF-CEM. Description: Cytotoxicity against human multidrug-resistant CEM/VBL100 cells after 72 hrs by MTT assay. In kind it is functional, cell-based. The gist of the method: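 CEMVbl-100 (vinblastine-selected, P-gp-overexpressing) cells maintained in RPMI-1640 containing 100 ng/mL vinblastine. Seeded at 8 × 10^3 per well, preincubated 18 h, then exposed in triplicate to varying concentrations for 72 h. Viability read by MTT. IC50 taken as mean ± SEM of three separate experiments.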

The test system of assay [13] is HeLa. Description: Induction of ROS production in human HeLa cells at 0.1 to 1 uM after 12 to 24 hrs by H2DCFDA staining based flow cytometric analysis. In kind it is functional, cell-based. The gist of the method: as §3
In assay [14] the test system is HeLa. Description: Cell cycle arrest in human HeLa cells assessed as accumulation at G2/M phase after 24 hrs by propidium iodide staining-based flow cytometric analysis. Type of assay: functional. The gist of the method:
as §2

Calls of active or inactive are those of the source. The rule behind the calls is not given here.

Cyclin-dependent kinase 1 (Homo sapiens), sequence (P06493 whole entry, looked up): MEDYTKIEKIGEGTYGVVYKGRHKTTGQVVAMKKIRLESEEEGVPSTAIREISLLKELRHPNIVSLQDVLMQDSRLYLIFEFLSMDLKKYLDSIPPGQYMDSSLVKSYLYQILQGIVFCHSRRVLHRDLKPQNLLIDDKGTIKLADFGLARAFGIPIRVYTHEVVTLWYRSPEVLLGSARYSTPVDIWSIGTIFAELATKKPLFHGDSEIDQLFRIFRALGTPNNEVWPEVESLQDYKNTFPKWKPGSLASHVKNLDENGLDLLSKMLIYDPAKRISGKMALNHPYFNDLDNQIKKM

Consider `CCCCCCCCCCCCCCCCCCn1ccc2c3c(=O)cc(C)[nH]c3ccc21`, for which the GI50 was 3400 nM with A549; more than 10000 nM in the assay on MDA-MB-231; more than 10000 nM with Jurkat; 2380 nM with HeLa [1]; more than 10000 nM in the assay with Kasumi 1; more than 10000 nM in the assay on HT-29. In addition, the GI50 in the assay with RS4-11 was more than 10000 nM.

Take `COc1ccc(/C=C\c2cc(OC)c(OC)c(OC)c2)cc1O`: the result in the assay on HeLa [2] was Active.

Consider `CCn1ccc2cc3c(=O)cc(-c4ccccc4)[nH]c3cc21`, for which the GI50 stood at 7.1 nM in the assay on A549; 641 nM in the assay with MDA-MB-231; 27 nM in the assay on Jurkat; 49 nM in the assay with HeLa [1]; 30 nM with Kasumi 1; 16 nM in the assay with HT-29. Also, in the assay on RS4-11, the GI50 was 13 nM. The compound further gave an inhibition in the assay filed under Bos taurus of 24%.

Regarding `CCn1ccc2ccc3[nH]c(-c4ccccc4)cc(=O)c3c21`, the GI50 was determined as 7.1 nM with A549; 641 nM in the assay with MDA-MB-231; 27 nM in the assay with Jurkat; 49 nM in the assay with HeLa [1]; 30 nM in the assay with Kasumi 1; 16 nM with HT-29. The same compound had a GI50 with RS4-11 of 13 nM. In the assay filed under Bos taurus, this compound displayed an inhibition of 24%.

Turning to `CCn1ccc2c3c(=O)cc(-c4ccc5c(c4)OCO5)[nH]c3ccc21`, the IC50 in the assay with CCRF-CEM [3] is 27.8 nM; in the assay on CCRF-CEM [12], 3.7 nM. Also, the result in the assay on HeLa [4], in the assay on HeLa [6], in the assay with HeLa [7], in the assay on HeLa [9], in the assay with HeLa [10] and with HeLa [13] was Active. The result with HeLa [14] was Active. In addition, the inhibition result in assay [5] and in [8] was “Active” throughout. Moreover, the Activity result with HeLa [11] was “Tde”.

As to `CCn1ccc2c3c(=O)cc(-c4ccc5ccccc5c4)[nH]c3ccc21`, the GI50 in the assay on A549 was 744 nM; in the assay on MDA-MB-231, 465 nM; with Jurkat, 32 nM; in the assay with HeLa [1] it was 714 nM; with Kasumi 1, 396 nM; in the assay on HT-29 it was 376 nM. This compound gave a GI50 in the assay on RS4-11 of 22 nM.

Consider `O=C1C=C(c2ccccc2)Nc2cccc3ccn1c23`, for which the GI50 in the assay with A549, in the assay with MDA-MB-231, with Jurkat, in the assay with HeLa [1], in the assay on Kasumi 1 and in the assay with HT-29 was more than 10000 nM each time. In the assay with RS4-11, this compound had a GI50 of more than 10000 nM.

On to `CCn1ccc2c3c(=O)cc(-c4ccc5c(c4)CCCC5)[nH]c3ccc21`, for which the result in the assay with HeLa [6], in the assay with HeLa [7] and in the assay on HeLa [14] was Active.

As to `CCCCCCCCCCCCCCCCCCn1ccc2c3c(=O)cc(-c4ccccc4)[nH]c3ccc21`, the GI50 in the assay on A549 is 820 nM; in the assay on MDA-MB-231, 5360 nM; in the assay on Jurkat it was more than 10000 nM; in the assay on HeLa [1], 8350 nM; in the assay on Kasumi 1, more than 10000 nM; in the assay on HT-29, more than 10000 nM. Moreover, the GI50 with RS4-11 is more than 10000 nM.

For the compound `CC[C@]1(O)C[C@@H]2CN(CCc3c([nH]c4ccccc34)[C@@](C(=O)OC)(c3cc4c(cc3OC)N(C)[C@H]3[C@@](O)(C(=O)OC)[C@H](OC(C)=O)[C@]5(CC)C=CCN6CC[C@]43[C@@H]65)C2)C1` [VINBLASTINE], the figures for the IC50 with CCRF-CEM [3] and in the assay with CCRF-CEM [12] were 1.5 nM and 285 nM, respectively.

For the compound `CCn1ccc2ccc3c(=O)cc(-c4ccccc4)[nH]c3c21`, the 50% growth inhibitory concentration (GI50) with A549 is 9590 nM; in the assay with MDA-MB-231 it was more than 10000 nM; with Jurkat it was more than 10000 nM; in the assay with HeLa [1], 5920 nM; in the assay with Kasumi 1 it was more than 10000 nM; with HT-29, more than 10000 nM. In the assay on RS4-11, this compound yielded a GI50 of more than 10000 nM.

For the compound `CCn1ccc2c3c(=O)cc(-c4cccc5ccccc45)[nH]c3ccc21`, the concentration for half-maximal inhibition (IC50) in the assay with CCRF-CEM [3] was 29.8 nM; in the assay on CCRF-CEM [12] it was 2.3 nM. In addition, the result with HeLa [6], in the assay on HeLa [7] and in the assay with HeLa [14] was Active.
